Experimental data from article PMC3690177 (Bioorganic & medicinal chemistry letters, 2008).

Experiments:
[1] = tested on: Swiss mice; experiment: Formalin plantar test with; format: in vivo, mouse; settings: for Effect on analgesic effects of methanandamide in formalin test: 30 min before intraplantar formalin with mAEA 50 μg
Method in brief: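 Swiss mice were pretreated i.p. with vehicle, test compound (20 mg-kg−1) or CB1 antagonist (2 mg-kg−1). Intraplantar formalin followed 30 min later, with or without co-injected (R)-methanandamide (50 μg). Nociception was scored in the first phase (0–15 min) and second phase (15–45 min). n = 8–13. Analysis was repeated-measures ANOVA with Bonferroni tests. Error bars are SEM.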

[2] = tested on: mice; experiment: Motor activity in mice; format: in vivo, mouse; settings: 20 mg-kg−1 i.p.; data not shown
[3] = biological target: CB1 receptors (Rattus norvegicus, UniProt P20272); experiment: GTPγS binding in rat cerebellar membrane preparations; format: biochemical; settings: absence of WIN55,212-2; 100 nM–10 μM; data not shown
Sequence of CB1 receptors (P20272 whole entry): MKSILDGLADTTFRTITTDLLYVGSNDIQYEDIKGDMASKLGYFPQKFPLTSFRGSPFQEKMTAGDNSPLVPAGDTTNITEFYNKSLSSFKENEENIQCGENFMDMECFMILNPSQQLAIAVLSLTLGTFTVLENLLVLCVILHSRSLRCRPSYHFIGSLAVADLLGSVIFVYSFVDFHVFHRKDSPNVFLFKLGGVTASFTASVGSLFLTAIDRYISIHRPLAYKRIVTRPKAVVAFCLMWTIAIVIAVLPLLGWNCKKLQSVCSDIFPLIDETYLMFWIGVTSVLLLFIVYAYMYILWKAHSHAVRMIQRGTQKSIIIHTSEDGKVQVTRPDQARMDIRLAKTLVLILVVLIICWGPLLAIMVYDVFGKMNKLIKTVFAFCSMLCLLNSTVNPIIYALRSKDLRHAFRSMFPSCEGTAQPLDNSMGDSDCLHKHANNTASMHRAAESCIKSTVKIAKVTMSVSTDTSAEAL

[4] = tested on: Swiss mice; experiment: Food intake over 24 h in Swiss mice; format: in vivo, mouse; settings: 30 min before dark onset; for Effect on total food consumption: 20 mg-kg−1 i.p.
Method in brief: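 Male Swiss mice were dosed i.p. with test compound (5 or 20 mg-kg−1) or vehicle 30 min before dark onset. Cumulative food intake was monitored for 24 h. n = 12 per group. Data were analysed by 2-way repeated-measures ANOVA with Bonferroni post hoc test. Error bars are SEM.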

[5] = Drug levels in plasma and tissues after systemic administration; format: in vivo, mouse
[6] = tested on: mice; experiment: WIN55,212-2-induced catalepsy, ring catalepsy test; format: in vivo, mouse; settings: for Effect on WIN55,212-2-induced catalepsy: 30 min prior to WIN55,212-2 5 mg-kg−1
Method in brief: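 Mice were pretreated i.p. with vehicle, test compound (20 mg-kg−1) or CB1 antagonist (5 mg-kg−1). After 30 min they received vehicle or WIN55,212-2 (5 mg-kg−1, i.p.). Cataleptic behaviour was scored 30 min after the WIN55,212-2 injection. n = 6. Analysis was ANOVA with Bonferroni post hoc tests. Error bars are SEM.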

[7] = tested on: ob/ob mice; experiment: Food intake and body-weight gain in ob/ob mice, daily treatment for 2 weeks; format: in vivo, mouse; settings: 20 mg-kg−1 i.p. once daily for 2 weeks
Method in brief: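 Genetically obese ob/ob mice received test compound (20 mg-kg−1, i.p.) or vehicle once daily for 2 weeks. Food intake was recorded, and body weight was expressed as % change from day 0. n = 8 per group. Analysis was 2-way repeated-measures ANOVA with Bonferroni post hoc test. Error bars are SEM.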

[8] = tested on: Swiss mice; experiment: WIN55,212-2-induced hypothermia; format: in vivo, mouse
Method in brief: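 Swiss mice received a first i.p. injection of vehicle, test compound (20 mg-kg−1) or CB1 antagonist (2 mg-kg−1). A second injection of WIN55,212-2 (3 mg-kg−1, i.p.) followed 30 min later. Body temperature was read 30 min after WIN55,212-2. n = 5. Analysis was ANOVA with Bonferroni post hoc tests. Error bars are SEM.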

[9] = tested on: mouse CB2 receptors; experiment: cAMP accumulation in Hek-293 cells stably expressing mouse CB2 receptors; format: cell-based; settings: isoproterenol 10 μM alone; basal 18 ± 2.4; n = 4

Q: For `CCCCC/C=C\C/C=C\C/C=C\C/C=C\CCCC(=O)N[C@H](C)CO` [(R)-methanandamide], which “Effect on nocifensive behavior in the formalin plantar test” value ([1]; mAEA 50 μg co-injected with formalin) is on record?
A: The value was “inhibits”.

Q: With `Cc1c(C(=O)c2ccccc2)c(N)c(-c2ccccc2)n1Cc1ccc(Cl)cc1` [URB447, [4-amino-1-(4-chlorobenzyl)-2-methyl-5-phenyl-1H-pyrrol-3-yl](phenyl)methanone] as the compound, how does the “Effect on motor activity” value [2] read?
A: Its value is “did not alter”.

Q: And the “Inhibition of basal GTPγS binding” value [3]?
A: The value was “failed to inhibit”.

Q: What about the “Effect on food intake” value ([4]; 5 mg-kg−1 i.p.) of the same compound?
A: Its value is “no effect”.

Q: What about the “Effect on total food consumption” value [4] of the same compound?
A: The value was “drastically reduced”.

Q: And the “Liver Cmax” value ([5]; 20 mg-kg−1 i.p.)?
A: The value was 4.3 ± 0.7 nmol/g.

Q: And the “Time of maximal tissue levels in liver” value ([5]; 20 mg-kg−1 i.p.)?
A: The value was 15 min.

Q: And the “Time of maximal tissue levels in white adipose fat” value ([5]; 20 mg-kg−1 i.p.)?
A: Its value is 15 min.

Q: And the Cmax ([5]; mouse, plasma, ip, 20 mg)?
A: Its Cmax is 596 ± 117 nM.

Q: And the Tmax ([5]; mouse, plasma, ip, 20 mg)?
A: Its Tmax is 30 min.

Q: And the “Effect on analgesic effects of methanandamide in formalin test” value ([1]; 20 mg-kg−1 i.p.)?
A: Its value is “completely blocked”.

Q: What about the “Effect on WIN55,212-2-induced catalepsy” value ([6]; 20 mg-kg−1 i.p.) of the same compound?
A: The value was “unaffected”.

Q: What about the “Amount of food consumed throughout the treatment period” value [7] of the same compound?
A: Its value is “significant reduction”.

Q: And the Body-weight gain [7]?
A: Its Body-weight gain is “significant attenuation”.

Q: Which “Time spent cataleptic in the ring catalepsy test” value ([6]; 5 mg-kg−1, scored 30 min later) does the source give for `Cc1c(C(=O)c2cccc3ccccc23)c2cccc3c2n1[C@H](CN1CCOCC1)CO3` [WIN55,212-2] here?
A: Its value is “significant increase”.

Q: What about the Body temperature effect ([8]; 3 mg-kg−1 i.p., 30 min after administration) of the same compound?
A: The Body temperature effect was “maximal hypothermia”.

Q: For `CC(C)NCC(O)c1ccc(O)c(O)c1` (stereo not drawn) [isoproterenol], which cAMP levels [9] is on record?
A: Its cAMP levels is 56.2 ± 6 pmol/well.

Q: For `Cc1c(C(=O)NN2CCCCC2)nn(-c2ccc(Cl)cc2Cl)c1-c1ccc(Cl)cc1` [rimonabant], which “Effect on total food consumption” value [4] is on record?
A: Its value is “mimicked”.

Q: And the “Effect on analgesic effects of methanandamide in formalin test” value ([1]; 2 mg-kg−1 i.p.)?
A: Its value is “completely blocked”.

Q: What about the “Effect on WIN55,212-2-induced catalepsy” value ([6]; 5 mg-kg−1 i.p.) of the same compound?
A: Its value is “reversed”.

Q: What about the “Effect on WIN55,212-2-induced hypothermia” value ([8]; 2 mg-kg−1 i.p., 30 min pretreatment, WIN55,212-2 3 mg-kg−1 i.p.) of the same compound?
A: The value was “attenuated”.
